Structures are written as SMILES. Activity calls are given as the source filed them. The calls are words filed in the database; no cut-off is given here.

Data set [1] deals with Trypanosoma cruzi. As to the kind of experiment: Antitrypanosomal activity against Trypanosoma cruzi MHOM/Pe/2011/Arequipa;DTU 5 epimastigote assessed as effect on L-alanine excretion at IC50 after 72 hrs by H NMR method relative to control. Type of data set: functional, organism-based. A digest of the protocol: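 Cells were spun at 800 × g for 10 min and culture supernatants analysed by 1H NMR. Catabolite peaks were expressed as % variation versus untreated parasites.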

Data set [2] is described as follows: Toxicity in BALB/c mouse infected with Trypanosoma cruzi MHOM/Pe/2011/Arequipa;DTU 5 bloodstream trypomastigote assessed as decrease in serum creatine kinase muscle to brain ratio level in chronic phase at 20 mg/kg/day, po administered for 5 consecutive days starting from day 70 post infection measured on day 100 post infection relative to control. It counts as organism-based. Further details: scale not given: the % may be the effect or the level left. Particulars: in vivo. A digest of the protocol:
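Female BALB/c mice (10–12 weeks, 14–20 g; groups of three) were infected i.p. with 5 × 10^5 Arequipa bloodstream trypomastigotes. Dosing was oral at 20 mg/kg/day for 5 days, from day 8 pi (acute) or day 70 pi (chronic), as a 2 mg/ml suspension in 5% DMSO/0.5% HPMC; controls received vehicle. Cyclophosphamide 200 mg/kg i.p. was given at day 80 pi. Serum was collected 2 days post-treatment and at necropsy by cardiac puncture and compared with infected untreated controls.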

In data set [3] the test system is Trypanosoma cruzi. As to the kind of experiment: Antitrypanosomal activity against Trypanosoma cruzi MHOM/Pe/2011/Arequipa;DTU 5 epimastigote assessed as depolarization of mitochondrial membrane at IC50 measured after 72 hrs by rhodamine 123 and acridine orange staining based flow cytometry relative to control. It counts as functional. An outline of the steps: (§1)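 They were stained with rhodamine 123 or acridine orange and analysed by flow cytometry. Index of variation = (TM−CM)/CM, from median fluorescence of treated (TM) and untreated (CM) parasites.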
In general terms: Flow cytometry measures light scatter and fluorescence of single cells or particles in a stream.

Data set [4] relates to Trypanosoma cruzi. As to the kind of experiment: Antitrypanosomal activity against bloodstream trypomastigote stage of Trypanosoma cruzi IRHOD/CO/2008/SN3;DTU 1 isolated from parasite infected BALB/c Albino mouse cardiac cells after 24 hrs by Neubauer chamber based cell counting method. Type of data set: functional, organism-based. Particulars: IRHOD/CO/2008/SN3;DTU 1, 24 h. A digest of the protocol: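 Bloodstream trypomastigotes were taken by cardiac puncture from infected BALB/c mice and diluted in RPMI + 10% heat-inactivated FBS. At 2 × 10^6/mL they were exposed to 3.1–50.0 µM (lower where needed) for 24 h at 37 °C, 5% CO2, and counted in a Neubauer chamber. Triplicates, at least three experiments; IC50 by nonlinear regression.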

For data set [5], the system named is Trypanosoma cruzi. As to the kind of experiment: Antitrypanosomal activity against Trypanosoma cruzi MHOM/Pe/2011/Arequipa;DTU 5 bloodstream trypomastigotes infected in BALB/c mouse assessed as parasite-free stomach in acute phase at 20 mg/kg/day, po administered for 5 consecutive days starting from day 8 post infection followed by cyclophosphamide induced immunosuppression on day 80 post infection measured after day 100 post infection by PCR method relative to control. It counts as functional. A digest of the protocol:
(§2)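 Female BALB/c mice (10–12 weeks, three per group) were infected i.p. with 5 × 10^5 Arequipa bloodstream trypomastigotes. Dosing was oral, 20 mg/kg/day for 5 days, as a suspension in 5% DMSO/0.5% HPMC. Cyclophosphamide 200 mg/kg i.p. was given at day 80 pi. At necropsy (day 100) tissues were tested by PCR on the splice leader region (primers TC/TC1, 300 bp). Scored as x/3 mice positive.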

The test system of data set [6] is Trypanosoma cruzi. As to the kind of experiment: Antitrypanosomal activity against Trypanosoma cruzi MHOM/Pe/2011/Arequipa;DTU 5 bloodstream trypomastigote infected in BALB/c mouse assessed as parasite-free oesophagus in chronic phase at 20 mg/kg/day, po administered for 5 consecutive days starting from day 70 post infection followed by cyclophosphamide induced immunosuppression on day 80 post infection measured after day 100 post infection by PCR method relative to control. Type of data set: functional. An outline of the steps:
as §2

Data set [7] has as its system Trypanosoma cruzi. Put plainly: Antitrypanosomal activity against Trypanosoma cruzi MHOM/Pe/2011/Arequipa;DTU 5 bloodstream trypomastigote infected in BALB/c mouse assessed as parasite-free heart in chronic phase at 20 mg/kg/day, po administered for 5 consecutive days starting from day 70 post infection followed by cyclophosphamide induced immunosuppression on day 80 post infection measured after day 100 post infection by PCR method relative to control. Type of data set: functional. A digest of the protocol:
as §2

Data set [8] has as its system Trypanosoma cruzi. Put plainly: Antitrypanosomal activity against Trypanosoma cruzi MHOM/Pe/2011/Arequipa;DTU 5 amastigote forms measured after 72 hrs by Giemsa staining based assay. It counts as functional, organism-based. Particulars: MHOM/Pe/2011/Arequipa;DTU 5, 72 h. An outline of the steps:
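Vero cells (1 × 10^4/well, on coverslips) left to adhere 24 h at 37 °C, 5% CO2, then infected with trypomastigotes at MOI 10:1 for 24 h. Free parasites were removed by three PBS washes. Compounds at 3.1, 6.25, 12.5, 25 and 50 µM were incubated 72 h, and amastigotes were counted after Giemsa staining. Triplicates, two separate experiments; IC50 by nonlinear regression.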

Data set [9] deals with Trypanosoma cruzi. As to the kind of experiment: Antitrypanosomal activity against Trypanosoma cruzi MHOM/Pe/2011/Arequipa;DTU 5 epimastigote assessed as change in RNA level at IC50 measured after 72 hrs by acridine orange staining based flow cytometry relative to control. It counts as functional. An outline of the steps: as §1
Data set [10] relates to Vero. Put plainly: Cytotoxicity against African green monkey Vero cells measured after 72 hrs by MTT assay. Particulars: Chlorocebus sabaeus. Type of data set: cell-based. A digest of the protocol: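 Log-phase Vero cells (0.8 × 10^4/well) in RPMI-1640 + 10% heat-inactivated FBS at 37 °C, 5% CO2 were exposed 72 h to serial dilutions (10.0–200.0 µM; stocks in DMSO). MTT was then added for 4 h and absorbance read. Quadruplicates, three experiments; IC50 by nonlinear regression.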
In general terms: Tetrazolium dyes change colour on reduction, which living cells bring about.

The subject of data set [11] is Trypanosoma cruzi. Put plainly: Antitrypanosomal activity against Trypanosoma cruzi MHOM/Pe/2011/Arequipa;DTU 5 bloodstream trypomastigote infected in BALB/c mouse assessed as parasite-free adipose tissue in acute phase at 20 mg/kg/day, po administered for 5 consecutive days starting from day 8 post infection followed by cyclophosphamide induced immunosuppression on day 80 post infection measured after day 100 post infection by PCR method relative to control. It counts as functional. A digest of the protocol: as §2

The subject of data set [12] is Trypanosoma cruzi. Put plainly: Antitrypanosomal activity against Trypanosoma cruzi MHOM/Pe/2011/Arequipa;DTU 5 bloodstream trypomastigote infected in BALB/c mouse assessed as parasite-free bone marrow in chronic phase at 20 mg/kg/day, po administered for 5 consecutive days starting from day 70 post infection followed by cyclophosphamide induced immunosuppression on day 80 post infection measured after day 100 post infection by PCR method relative to control. It counts as functional. A digest of the protocol:
as §2

Data set [13] in a line: Selectivity index, ratio of IC50 for African green monkey Vero cells to IC50 for Trypanosoma cruzi MHOM/Pe/2011/Arequipa;DTU 5. Type of data set: toxicity. Particulars: read-out: Selectivity Index. An outline of the steps:
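SI = Vero IC50 / epimastigote IC50. Vero cells were grown in RPMI-1640 with 10% FBS, seeded at 0.8 × 10^4 cells/well, exposed to 10.0–200.0 µM for 72 h, then given MTT for 4 h. Epimastigotes were grown in MTL with 10% FBS at 28 °C, 5 × 10^5/mL, exposed to 6.3–50 µM for 48 h, then resazurin for 24 h (570/600 nm). IC50s came from nonlinear regression.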

The nature of data set [14]: Selectivity index, ratio of IC50 for African green monkey Vero cells to IC50 for Trypanosoma cruzi IRHOD/CO/2008/SN3;DTU 1 amastigote forms. It counts as toxicity. As to conditions: read-out: Selectivity Index. A digest of the protocol:
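Vero cells (1 × 10^4/well) were infected with trypomastigotes at MOI 10:1 for 24 h and washed with PBS. They were then exposed to 3.1–50 µM for 72 h at 37 °C in 5% CO2, and amastigotes were counted after Giemsa staining. Triplicates in two determinations; nonlinear regression.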

Turning to `O=C(CCN1CCN(c2ccc(C(F)(F)F)cc2)CC1)c1ccc(O)cc1`, in data set [1], the outcome was Active. Further, the Activity result is “<= 30%” in data set [2]; 54.4% in [3]; 13% in [5]; 50% in data set [6]; 50% in data set [7]; -4.2% in [9]. The Activity in data set [11] was determined as 13%; in data set [12], 50%. Moreover, the IC50 turned out to be 2.1 µM in [4], 6.2 µM in [8] and 107 µM in data set [10]. Also, the selectivity ratio in data set [13] was found to be 4.7; in [14] it was 16.2.

As to `O=C(Cn1ccnc1[N+](=O)[O-])NCc1ccccc1` [BENZNIDAZOLE], the outcome in [1] was Active. For the same compound, the Activity result is “<= 10%” in data set [2]; 15.2% in data set [3]; 25% in [5]; 38% in [6]; 38% in data set [7]; -4.7% in data set [9]. The Activity in data set [11] is reported as 25%; in data set [12], 38%. Also, the 50% inhibitory concentration (IC50) in [4] was 33.3 µM; in data set [8] it was 3 µM; in data set [10] it was greater than 200 µM. For the same compound, the selectivity ratio is greater than 7.6 in data set [13] and greater than 45.6 in data set [14].

As for `O=C(CCN1CCN(c2ccc(Cl)cc2)CC1)c1ccc(O)cc1`, the result in [1] was Active. The Activity result in [2] is listed as “<= 20%”; in data set [3], 67.6%; in [5] it was 50%; in data set [6] it was 63%; in data set [7], 63%; in data set [9], -5.1%. The values for the Activity in data set [11] and in [12] were 50% and 63%, respectively. The IC50 in data set [4] is 2 µM; in [8], 5.1 µM; in data set [10], 104 µM. Moreover, the selectivity ratio in [13] turned out to be 5.6; in data set [14] it was 23.2.

As a reminder, the IC50 is the concentration that gives 50% inhibition.

The values above are taken from ChEMBL document CHEMBL4402517, “Rational modification of Mannich base-type derivatives as novel antichagasic compounds: Synthesis, in vitro and in vivo evaluation” (Bioorg Med Chem, 2019).
